Results reported in PubChem BioAssay AID2656 (Broad Institute, 2010).
Active and inactive are the calls of the source.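 The calls were made as follows: active = mean inhibition of serotonin release over both replicates above 50%; inactive = mean inhibition at or below 50%.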

Tested on: Human washed platelets, SFLLRN-induced 14C-serotonin release
Experiment: inhibition of SFLLRN-induced dense granule secretion, late-stage follow-up, mechanism study for platelet granule secretion inhibitor project, cell-based, 14C-serotonin release, radioactive (AID 2656)
Details: at 10 µM; stronger effect = higher value
Outline: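 Material: washed platelets preloaded with 14C-serotonin / Input: 2x10^8 platelets/mL / Medium: HEPES-Tyrodes buffer for resuspended platelets / Reagent: SFLLRN peptide 5 µM plus imipramine 5 µM blocking reuptake / Dosing: single compound dose of 10 µM / Timing: compound pre-incubation 15 min, SFLLRN stimulation 15 min / Technique: beta scintillation counting of supernatant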

SMILES | inhibition
COc1ccc(C(=O)Nc2ccc(N3CCOCC3)cc2)cc1OC | 9.3% (inactive)
COC(=O)c1ccccc1NC(=O)Nc1ccc2c(c1)OCO2 | 15.4% (inactive)
COC(=O)c1nn(-c2ccc3c(c2)CCN3C(C)=O)cc1O | 12.8% (inactive)
CCOc1ccc2nc(NCCO)[nH]c2c1 | 9.75% (inactive)
COc1cc2c(cc1OC)-c1cc(Nc3ccccc3C)nc(=O)n1CC2 | 94.8%
O=C(Oc1ccc(Cl)cc1)c1ccc(COC(=O)c2cnccn2)cc1 | 0.5% (inactive)
CC(=O)Oc1ccc(-c2nc(-c3cccnc3)no2)cc1 | -5.2% (inactive)
